PAFAH2 FP inh: PAFAH2 (human) inhibition | hit rate 0.99% among 340,000 | inhibition, % at 3.39 µM | recombinant PAFAH2, FP-rhodamine activity probe, fluorescence polarization;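 active = inhibition above the mean over all tested compounds plus 3 SD, cut at about 30% in these data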;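 also: inhibitors block probe labeling of enzyme so polarization drops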
ARFGAP1 inh: inhibitors of rat ARFGAP1. Q62848. Arfgap1-stimulated ARF1 GTP hydrolysis, GDP FP detection. inhibition, % at 16.5 µM. hit rate 0.26% among 360,000. AID 651572;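 active = inhibition above a per-plate limit, mean inhibition of low control wells plus 3 SD, cut at about 25% in these data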
Target sequence (Q62848 1-136 limits assumed): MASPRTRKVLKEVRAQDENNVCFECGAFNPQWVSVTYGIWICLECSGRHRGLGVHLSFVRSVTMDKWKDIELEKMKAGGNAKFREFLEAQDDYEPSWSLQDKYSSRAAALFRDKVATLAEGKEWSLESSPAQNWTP
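Repeats: one replicate per compound; assay system: rat Arfgap1 catalytic domain, aa 1-136; times: enzyme reaction 120 min at 25 °C after 20 min preincubation; detection: FP of antibody-bound GDP Alexa 633 tracer, ex 620/em 688 nm; benchmarks: high control wells lacking Arfgap1, low control full reaction with DMSO; reagent: human ARF1(Δ1-17)-GTP substrate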
PAFAH1B2 FP inh: blocks human PAF acetylhydrolase 1b catalytic subunit 2; inhibition, % at 3.39 µM; P68402; hit rate 1.2% among 340,000; recombinant PAFAH1B2, FP-rhodamine activity probe, fluorescence polarization;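 active = inhibition above the mean of all tested compounds plus 3 SD, cut at about 24% in these data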
ASAP1 GAP inh: inhibitors of human ASAP1 ArfGAP activity; Q9ULH1; ASAP1-stimulated ARF1 GTP hydrolysis, GDP FP detection; inhibition, % at 16.5 µM; hit rate 0.19% among 360,000; AID 624377; in the data active = inhibition above about 25%
PAFAH1B3 FP inh: blocks human PAF acetylhydrolase 1B catalytic subunit 3; hit rate 0.28% among 340,000; Q15102; AID 492972; recombinant PAFAH1B3, FP-rhodamine probe, fluorescence polarization; inhibition, % at 3.39 µM;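 active = inhibition above the screen-wide average of all tested compounds plus 3 SD, cut at about 25% in these data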
Target sequence (Q15102 whole entry, looked up): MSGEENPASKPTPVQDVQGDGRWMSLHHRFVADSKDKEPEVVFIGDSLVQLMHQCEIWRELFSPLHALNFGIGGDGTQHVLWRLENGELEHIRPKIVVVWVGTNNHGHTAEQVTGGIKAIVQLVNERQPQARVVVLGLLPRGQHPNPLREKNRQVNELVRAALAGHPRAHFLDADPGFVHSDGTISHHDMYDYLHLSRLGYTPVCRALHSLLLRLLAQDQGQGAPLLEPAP
pPAFAH inh: pPAFAH (human) enzyme inhibition. hit rate 1.5% among 330,000. AID 463082. recombinant pPAFAH, FP-rhodamine probe fluorescence polarization. inhibition, % at 3.39 µM. Q13093;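 active = inhibition above the mean inhibition across the screen plus 3 SD, cut at about 25% in these data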;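 also: inhibitors block binding of the rhodamine activity-based probe so polarization drops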
Numbers stand for hits; i = inactive; nt = no result given. In the library only some 2.8% were active in any assay of this set; here they are far more common.

SMILES | PAFAH2 FP inh | ARFGAP1 inh | PAFAH1B2 FP inh | ASAP1 GAP inh | PAFAH1B3 FP inh | pPAFAH inh
Oc1ccc(N=Nc2ccc3c(c2)OCCO3)c2ncccc12 | i | i | i | i | i | 27.8
O=C(NC1(Cc2ccccc2)CCN(CCc2cccs2)C1=O)c1ccccc1 (stereo unspecified) | i | i | i | i | i | i
CC(=O)Nc1ccc(S(=O)(=O)N(C)CC(=O)OC(C)C(=O)N(C)C2CCCCC2)cc1 (stereo unspecified) | i | i | i | i | i | i
C[C@@H]1CN([C@@H](C)CO)C(=O)CCCn2nncc2CO[C@H]1CN(C)C(=O)c1ccccc1 | nt | i | nt | i | nt | nt
O=C(NCCc1ccc(Cl)cc1)C1CCC(=O)N1C1CCCC1 (stereo unspecified) | i | i | 56 | i | i | i
COC(=O)C(Cc1ccccc1)NC(=O)CCC(=O)NC(C)CCc1ccccc1 (stereo unspecified) | i | i | 27 | i | i | i
OCC1SC(O)C(O)C(O)C1O (stereo unspecified) | nt | i | nt | i | nt | nt
O=C1C(=O)N(CCCc2ccccc2)c2ccccc21 | i | nt | i | nt | i | 27
COc1ccc(NS(=O)(=O)c2ccc(C)c(C(=O)NC3CCN(Cc4ccccc4)CC3)c2)cc1 | i | i | i | i | i | 26
COc1cc(/C=N/NS(=O)(=O)c2ccc(C)c([N+](=O)[O-])c2)cc([N+](=O)[O-])c1O | i | i | i | i | i | i
O=C(COC(=O)CCOc1ccccc1)Nc1ccc(Cl)cn1 | i | i | i | i | i | i
CCN(CC)c1ccc(S(=O)(=O)N2CCOCC2)cc1NC(=O)CSC(=S)N1CCCC1 | i | i | i | i | i | i
CCN(CC)S(=O)(=O)c1ccc(C(=O)NNC(=O)C2CCN(S(=O)(=O)c3ccc(Cl)cc3)CC2)cc1 | i | i | 36 | i | i | i
CC(C)(C)c1ccc(-n2ncc3c2CCCC3NC(=O)CCn2cncn2)cc1 (stereo unspecified) | i | i | i | i | i | 33
CCOc1cccc(C2C(C#N)=C(N)Oc3cc(C)[nH]c(=O)c32)c1OCC (stereo unspecified) | i | i | i | i | i | i
COc1ccc(/C=C/C(=O)OCC(=O)NCCNC(=O)COC(=O)/C=C/c2ccc(OC)cc2)cc1 | i | i | i | i | i | i
COc1ccccc1Cc1c(-c2ccc(Cl)cc2)nc2ccc(Br)cn12 | nt | i | nt | i | nt | nt
O=C(COC(=O)c1ccc(OC(F)(F)F)cc1)Nc1ncccn1 | i | i | i | i | i | 25
CCc1ccc2[nH]c(=O)c(C3C(C#N)=C(N)Oc4c3ccc3cccnc43)cc2c1 (stereo unspecified) | i | i | i | i | i | 43
O=C(Nc1ccccc1)Nc1sccc1-c1nc2ccccc2s1 | nt | i | nt | i | nt | i
COc1cc(C2(c3ccc(O)c(OC)c3)C(=O)Nc3c(Br)cc(Br)cc32)ccc1O | i | i | 24.9 | i | i | i
CC(C(=O)O)N(C(=O)c1ccccc1)c1ccc(F)cc1 (stereo unspecified) | i | i | 29 | i | i | i
CC(C)(C)SCCNS(=O)(=O)c1ccc(Cl)cc1 | nt | i | nt | i | nt | 31
CCOC(=O)N1CCN(Cc2nnc(-c3cccc(Br)c3)o2)CC1 | i | i | i | i | i | i
COc1ccc(C(=O)NC(=S)NCc2cccnc2)cc1OC | i | i | i | i | i | i
SMILES | PAFAH2 FP inh | ARFGAP1 inh | PAFAH1B2 FP inh | ASAP1 GAP inh | PAFAH1B3 FP inh | pPAFAH inh
CCC(C)C(NC(=O)c1ccccc1NC(=O)c1ccc(OC)cc1)C(=O)NCc1ccco1 (stereo unspecified) | i | i | i | i | i | i
O=C(CN1C(=O)C(=O)c2ccccc21)NCCc1ccccc1 | i | i | i | i | i | i
CCN1CCN(CCNC(=O)c2ccc(/C=C3\Sc4ccccc4N(Cc4ccccc4F)C3=O)cc2)CC1 | i | i | i | i | i | 25
CC(=O)Oc1ccc2c(=O)oc(-c3ccccc3C)nc2c1 | i | i | i | i | i | i
COC(=O)C[C@H]1C[C@@H]2c3cc(NS(=O)(=O)c4cccc(OC)c4)ccc3O[C@@H]2[C@@H](CO)O1 | nt | i | nt | i | nt | nt
O=C(NCc1ccc(N2CCCC2=O)cc1)C1CCC(=O)N(Cc2ccccc2F)C1 (stereo unspecified) | i | i | i | i | i | i
Cc1ccc(OCCNS(=O)(=O)c2ccc(Cl)cc2)cc1 | i | i | 24 | i | i | i
CN(CC(=O)Nc1ccc(Cl)c(C(F)(F)F)c1)C(=O)CCCNC(=O)c1ccc(Cl)cc1 | i | i | 53 | i | i | 31
Cc1ccc(S(=O)(=O)c2ccc(Cl)cc2)cc1S(=O)(=O)N1CCN(C)CC1 | i | i | 26 | i | i | i
N#C/C(=C\c1ccc(-c2cccc([N+](=O)[O-])c2)o1)C(=O)Nc1nc(-c2cccs2)cs1 | i | i | i | i | i | 33
